Results reported in ChEMBL document CHEMBL4406880, “Design, synthesis, and bioactivity of dihydropyrimidine derivatives as kinesin spindle protein inhibitors” (Bioorg Med Chem, 2019).

Columns and labels:
Type in all cases: functional
DU-145 [1] = experiment: Growth inhibition of human DU145 cells incubated for 48 hrs by sulforhodamine B assay; details: DU-145, 48 h
Summary of the method: (§1)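 NCI-60 five-dose mode: five tenfold dilutions (0.01, 0.1, 1, 10, 100 µM) are applied for 48 h to cells in RPMI 1640 with 5% FBS at 37 °C. Endpoint is TCA fixation with sulforhodamine B read at 515 nm. % growth comes from the 0 h and control absorbances. GI50 is the concentration giving a 50% reduction in net cell growth.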

SNB-75 = experiment: Induction of apoptosis in human SNB75 cells assessed as early apoptotic cells at 2 uM incubated for 24 hrs by annexin V FITC and propidium iodide based flow cytometry (reference value: 0.82 %)
HL-60(TB) [2] = experiment: Growth inhibition of human HL-60(TB) cells assessed as cell viability at 0.001 uM incubated for 48 hrs by sulforhodamine B assay relative to control; details: HL-60, 48 h, read-out: Activity
NCI/ADR-RES = experiment: Growth inhibition of human NCI/ADR-RES cells assessed as cell viability at 100 uM incubated for 48 hrs by sulforhodamine B assay; details: read-out: Activity
T47D [3] = experiment: Growth inhibition of human T47D cells incubated for 48 hrs by sulforhodamine B assay
Summary of the method: (§2)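 NCI-60 five-dose SRB assay. Cells were exposed for 48 h to tenfold dilutions of 0.01, 0.1, 1, 10 and 100 µM, in RPMI 1640 with 5% FBS. Plates fixed with TCA at the time of drug addition served as the time-zero reference. GI50 is the concentration giving a 50% reduction in net growth. TGI is total growth inhibition. LC50 is a net 50% loss of the initial cells.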

M14 = experiment: Growth inhibition of human M14 cells assessed as cell viability at 0.001 uM incubated for 48 hrs by sulforhodamine B assay relative to control; details: M14, 48 h, read-out: Activity
OVCAR-3 [4] = experiment: Growth inhibition of human OVCAR3 cells incubated for 48 hrs by sulforhodamine B assay; details: OVCAR-3, 48 h
Summary of the method: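 NCI-60 five-dose SRB assay in RPMI 1640 with 5% FBS, 37 °C, 5% CO2. Compound given at five tenfold dilutions, 0.01–100 µM, for 48 h. Adherent cells fixed with TCA, suspension cells with 16% final TCA. Bound SRB read at 515 nm and growth calculated against time-zero and untreated controls. GI50 taken from dose–response curves as the concentration giving a 50% decrease in net cell growth.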

MOLT-4 = experiment: Growth inhibition of human MOLT4 cells assessed as cell viability at 1 uM incubated for 48 hrs by sulforhodamine B assay; details: MOLT-4, 48 h, read-out: Activity
OVCAR-8 [5] = experiment: Growth inhibition of human OVCAR8 cells assessed as cell viability at 0.001 uM incubated for 48 hrs by sulforhodamine B assay relative to control; details: OVCAR-8, 48 h, read-out: Activity
OVCAR-3 [6] = experiment: Growth inhibition of human OVCAR3 cells assessed as cell viability at 0.001 uM incubated for 48 hrs by sulforhodamine B assay relative to control; details: OVCAR-3, 48 h, read-out: Activity
HL-60(TB) [7] = experiment: Growth inhibition of human HL-60(TB) cells assessed as cell viability at 100 uM incubated for 48 hrs by sulforhodamine B assay; details: HL-60, 48 h, read-out: Activity
Summary of the method: (§3)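 NCI-60 five-dose assay, SRB end-point, same culture conditions. Compound is tested at tenfold dilutions of 0.01, 0.1, 1, 10 and 100 µM for 48 h at 37 °C, with DMSO/PBS vehicle controls. Percentage growth at each concentration is taken against untreated cells and a time-zero plate. GI50 is 50% net growth decrease, TGI is total growth inhibition, and LC50 is 50% loss of initial cells.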

SK-OV-3 = experiment: Growth inhibition of human SKOV3 cells assessed as cell viability at 0.001 uM incubated for 48 hrs by sulforhodamine B assay relative to control; details: SK-OV-3, 48 h, read-out: Activity
HL-60(TB) [8] = experiment: Growth inhibition of human HL-60(TB) cells assessed as cell viability at 1 uM incubated for 48 hrs by sulforhodamine B assay; details: HL-60, 48 h, read-out: Activity; summary of the method: as §3
DU-145 [9] = experiment: Growth inhibition of human DU145 cells assessed as cell viability at 0.1 uM incubated for 48 hrs by sulforhodamine B assay; details: DU-145, 48 h, read-out: Activity
SK-MEL-2 = experiment: Growth inhibition of human SK-MEL-2 cells incubated for 48 hrs by sulforhodamine B assay; details: SK-MEL-2, 48 h; summary of the method: as §2
UO-31 = experiment: Growth inhibition of human UO31 cells assessed as cell viability at 0.001 uM incubated for 48 hrs by sulforhodamine B assay relative to control; details: UO-31, 48 h, read-out: Activity
KM12 = experiment: Growth inhibition of human KM12 cells assessed as cell viability at 100 uM incubated for 48 hrs by sulforhodamine B assay; details: KM12, 48 h, read-out: Activity
OVCAR-8 [10] = experiment: Growth inhibition of human OVCAR8 cells assessed as cell viability at 100 uM incubated for 48 hrs by sulforhodamine B assay; details: OVCAR-8, 48 h, read-out: Activity
COLO 205 = experiment: Growth inhibition of human COLO205 cells assessed as cell viability at 1 uM incubated for 48 hrs by sulforhodamine B assay; details: COLO 205, 48 h, read-out: Activity
OVCAR-8 [11] = experiment: Growth inhibition of human OVCAR8 cells incubated for 48 hrs by sulforhodamine B assay; details: OVCAR-8, 48 h; summary of the method: as §2
HCT-15 = experiment: Growth inhibition of human HCT15 cells incubated for 48 hrs by sulforhodamine B assay; details: HCT-15, 48 h; summary of the method: as §1
BT-549 = experiment: Growth inhibition of human BT549 cells assessed as cell viability at 100 uM incubated for 48 hrs by sulforhodamine B assay; details: BT-549, 48 h, read-out: Activity
T47D [12] = experiment: Growth inhibition of human T47D cells assessed as cell viability at 1 uM incubated for 48 hrs by sulforhodamine B assay; details: read-out: Activity
[13] = read-out: LC50 (the source's name)
[14] = read-out: pLC50 (the source's name) (converted)

Compound: CC1=C(C(=O)OCc2ccccc2)C(c2ccc3c(c2)OCO3)n2c(nc3ccccc32)N1 (racemic)
- GI50 (DU-145 [1]; read-out: GI50): 590 nM
- CC50 (DU-145 [1]; [13]): > 100000 nM
- TGI (DU-145 [1]; read-out: TGI): > 100000 nM
- GI50 (DU-145 [1]; read-out: pGI50 (converted)): 589 nM
- CC50 (DU-145 [1]; [14]): > 100000 nM
- TGI (DU-145 [1]; read-out: pTGI): > 100000 nM
- Activity (SNB-75): 7.65%
- viability at 0.001 µM (HL-60(TB) [2]): 95%
- viability at 100 µM (NCI/ADR-RES): 14%
- GI50 (T47D [3]; read-out: GI50): 480 nM
- CC50 (T47D [3]; [13]): > 100000 nM
- TGI (T47D [3]; read-out: TGI): > 100000 nM
- GI50 (T47D [3]; read-out: pGI50 (converted)): 479 nM
- CC50 (T47D [3]; [14]): > 100000 nM
- TGI (T47D [3]; read-out: pTGI): > 100000 nM
- viability at 0.001 µM (M14): 93%
- GI50 (OVCAR-3 [4]; read-out: GI50): 260 nM
- CC50 (OVCAR-3 [4]; [13]): > 100000 nM
- TGI (OVCAR-3 [4]; read-out: TGI): 1090 nM
- GI50 (OVCAR-3 [4]; read-out: pGI50 (converted)): 257 nM
- CC50 (OVCAR-3 [4]; [14]): > 100000 nM
- TGI (OVCAR-3 [4]; read-out: pTGI (converted)): 1100 nM
- viability at 1 µM (MOLT-4): 43%
- viability at 0.001 µM (OVCAR-8 [5]): 95%
- viability at 0.001 µM (OVCAR-3 [6]): 95%
- viability at 100 µM (HL-60(TB) [7]): 9%
- viability at 0.001 µM (SK-OV-3): 99%
- viability at 1 µM (HL-60(TB) [8]): 8%
- viability at 0.1 µM (DU-145 [9]): 109%
- GI50 (SK-MEL-2; read-out: GI50): 1290 nM
- LC50 (SK-MEL-2; read-out: LC50): > 100000 nM
- TGI (SK-MEL-2; read-out: TGI): > 100000 nM
- GI50 (SK-MEL-2; read-out: pGI50 (converted)): 1290 nM
- LC50 (SK-MEL-2; read-out: pLC50 (converted)): > 100000 nM
- TGI (SK-MEL-2; read-out: pTGI): > 100000 nM
- viability at 0.001 µM (UO-31): 86%
- viability at 100 µM (KM12): 18%
- viability at 100 µM (OVCAR-8 [10]): 14%
- viability at 1 µM (COLO 205): 28%
- GI50 (OVCAR-8 [11]; read-out: GI50): 630 nM
- CC50 (OVCAR-8 [11]; [13]): > 100000 nM
- TGI (OVCAR-8 [11]; read-out: TGI): > 100000 nM
- GI50 (OVCAR-8 [11]; read-out: pGI50 (converted)): 631 nM
- CC50 (OVCAR-8 [11]; [14]): > 100000 nM
- TGI (OVCAR-8 [11]; read-out: pTGI): > 100000 nM
- GI50 (HCT-15; read-out: GI50): 370 nM
- LC50 (concentration causing 50% net cell kill) (HCT-15; read-out: LC50): > 100000 nM
- TGI (HCT-15; read-out: TGI): > 100000 nM
- GI50 (HCT-15; read-out: pGI50 (converted)): 372 nM
- LC50 (concentration causing 50% net cell kill) (HCT-15; read-out: pLC50 (converted)): > 100000 nM
- TGI (HCT-15; read-out: pTGI): > 100000 nM
- viability at 100 µM (BT-549): 35%
- viability at 1 µM (T47D [12]): 30%
